Test results taken from PMC5730044 (International journal of medical microbiology : IJMM, 2014).
Converted amounts (≈) assume the structure as drawn.

What was measured:
[1] = tested on: S. pneumoniae PN8828; experiment: Broth microdilution assay; format: cell-based; details: Streptococcus pneumoniae, PN8828, 18 h, read-out: 90% minimal inhibitory concentration
[2] = tested on: S. pneumoniae; experiment: Bactericidal activity, studied pneumococci; format: cell-based
[3] = tested on: human erythrocytes; experiment: Erythrocyte hemolysis assay; format: cell-based; details: observed in HA assay with D39 protein
[4] = Erythrocyte hemolysis assay; format: cell-based, human; details: human, erythrocytes
[5] = tested on: S. pneumoniae BC7326; experiment: Minimal bactericidal concentration; format: cell-based; details: viability reduced by ≥99.9%
[6] = tested on: S. pneumoniae CF8919; experiment: Biofilm inhibition assay; format: cell-based; details: CF8919, TSB, 24 h
[7] = tested on: S. pneumoniae DSM20566 adherence to A549 cells; experiment: Adherence inhibition assay on A549 cells; format: cell-based; details: Streptococcus pneumoniae, DSM20566, A549, 1.5 h, read-out: concentration giving 50% reduction in adherence levels (AIC50)
[8] = tested on: S. pneumoniae BC7326; experiment: Broth microdilution assay; format: cell-based; details: Streptococcus pneumoniae, BC7326, 18 h, read-out: 90% minimal inhibitory concentration
[9] = tested on: S. pneumoniae DSM14378; experiment: Minimal bactericidal concentration; format: cell-based; details: viability reduced by ≥99.9%
[10] = tested on: pneumococcal NA of strain DSM20566; experiment: Lectin-based hemagglutination; format: cell-based, S. pneumoniae; details: minimal NA inhibitory concentration
[11] = tested on: S. pneumoniae DSM14378; experiment: Broth microdilution assay; format: cell-based; details: Streptococcus pneumoniae, DSM14378, 18 h, read-out: 90% minimal inhibitory concentration
[12] = tested on: pneumococcal NA of strain CJ9400; experiment: Lectin-based hemagglutination; format: cell-based, S. pneumoniae; details: minimal NA inhibitory concentration
[13] = tested on: S. pneumoniae DSM20566; experiment: Minimal bactericidal concentration; format: cell-based; details: viability reduced by ≥99.9%
[14] = tested on: A549 cells; experiment: Cytotoxicity on confluent A549 cell monolayers; format: cell-based, human; details: 12.50 μM, A549, 72 h
Procedure, shortened: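 Three-day-old confluent A549 monolayers were exposed to two-fold serial compound dilutions in duplicate for 72 h at 37°C, 5% CO₂. Cells were washed, fixed and crystal violet-stained, and dye was eluted in citrate/HCl/ethanol buffer for OD550. Viability is relative to six untreated controls. CC50 comes from mean dose-response curves of at least three assays. Morphology at 12.5 µM was checked by phase-contrast microscopy.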

[15] = tested on: S. pneumoniae CF6937; experiment: Broth microdilution assay; format: cell-based; details: Streptococcus pneumoniae, CF6937, 18 h, read-out: 90% minimal inhibitory concentration
[16] = tested on: S. pneumoniae D39; experiment: Minimal bactericidal concentration; format: cell-based; details: viability reduced by ≥99.9%
[17] = tested on: S. pneumoniae DSM20566; experiment: Broth microdilution assay; format: cell-based; details: Streptococcus pneumoniae, DSM20566, 18 h, read-out: 90% minimal inhibitory concentration
[18] = tested on: pneumococcal adherence to pulmonary epithelial A549 cells
[19] = tested on: S. pneumoniae BC7326; experiment: Biofilm inhibition assay; format: cell-based; details: BC7326, TSB, 24 h
[20] = tested on: S. pneumoniae CJ9400; experiment: Biofilm inhibition assay; format: cell-based; details: CJ9400, TSB, 24 h
[21] = tested on: pneumococcal NA of strain D39; experiment: Lectin-based hemagglutination; format: cell-based, S. pneumoniae
[22] = tested on: S. pneumoniae CJ9400; experiment: Minimal bactericidal concentration; format: cell-based; details: viability reduced by ≥99.9%
[23] = tested on: S. pneumoniae CF8919; experiment: Broth microdilution assay; format: cell-based; details: Streptococcus pneumoniae, CF8919, 18 h, read-out: 90% minimal inhibitory concentration
[24] = tested on: S. pneumoniae PN8828; experiment: Biofilm inhibition assay; format: cell-based; details: PN8828, TSB, 24 h
[25] = tested on: S. pneumoniae PN8828 adherence to A549 cells; experiment: Adherence inhibition assay on A549 cells; format: cell-based; details: Streptococcus pneumoniae, A549, 1.5 h, read-out: concentration giving 50% reduction in adherence levels (AIC50)
[26] = tested on: S. pneumoniae BC57; experiment: Broth microdilution assay; format: cell-based; details: Streptococcus pneumoniae, BC57, 18 h, read-out: 90% minimal inhibitory concentration
[27] = tested on: S. pneumoniae DSM20566; experiment: Biofilm inhibition assay; format: cell-based; details: DSM20566, TSB, 24 h
[28] = tested on: S. pneumoniae CF6937; experiment: Minimal bactericidal concentration; format: cell-based; details: viability reduced by ≥99.9%
[29] = tested on: S. pneumoniae BC57; experiment: Biofilm inhibition assay; format: cell-based; details: BC57, TSB, 24 h
[30] = tested on: S. pneumoniae; experiment: Biofilm inhibition assay; format: cell-based; details: range among all tested strains
[31] = tested on: S. pneumoniae D39; experiment: Biofilm inhibition assay; format: cell-based; details: D39, TSB, 24 h
[32] = tested on: S. pneumoniae; experiment: Broth microdilution assay; format: cell-based; details: Streptococcus pneumoniae, read-out: MIC90 values
Procedure, shortened: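 Pneumococci were pre-grown in BHI with gentle shaking at 37°C for 4–5 h (mid-exponential), adjusted to McFarland 0.5 (1.5 × 10^8 cfu/mL) and diluted 50× in BHI. 50 µL bacteria plus 100 µL of two-fold compound dilutions (top 50 or 200 µM) in BHI were run in duplicate, overnight at 37°C, 5% CO₂. OD620 at 18 h minus 0 h was taken relative to no-compound growth control; MIC90 is 90% turbidity reduction.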

[33] = tested on: S. pneumoniae D39; experiment: Broth microdilution assay; format: cell-based; details: Streptococcus pneumoniae, D39, 18 h, read-out: 90% minimal inhibitory concentration
[34] = tested on: S. pneumoniae CJ9400; experiment: Broth microdilution assay; format: cell-based; details: Streptococcus pneumoniae, CJ9400, 18 h, read-out: 90% minimal inhibitory concentration
[35] = tested on: S. pneumoniae DSM14378; experiment: Biofilm inhibition assay; format: cell-based; details: DSM14378, TSB, 24 h
[36] = tested on: S. pneumoniae CF6937; experiment: Biofilm inhibition assay; format: cell-based; details: CF6937, TSB, 24 h
[37] = molecular target: recombinant NanA of DSM20566 (Streptococcus pneumoniae, UniProt P62575); format: biochemical, S. pneumoniae; details: for mechanism of inhibition: rNanA, Lineweaver-Burk / SigmaPlot analysis
[38] = molecular target: viral NAs; details: ref Collins et al., 2008; cited from earlier work
[39] = molecular target: pneumococcal NA (Streptococcus pneumoniae, UniProt P62575); details: ref Gut et al., 2011; cited from earlier work
Sequence of pneumococcal NA (P62575 54-1006): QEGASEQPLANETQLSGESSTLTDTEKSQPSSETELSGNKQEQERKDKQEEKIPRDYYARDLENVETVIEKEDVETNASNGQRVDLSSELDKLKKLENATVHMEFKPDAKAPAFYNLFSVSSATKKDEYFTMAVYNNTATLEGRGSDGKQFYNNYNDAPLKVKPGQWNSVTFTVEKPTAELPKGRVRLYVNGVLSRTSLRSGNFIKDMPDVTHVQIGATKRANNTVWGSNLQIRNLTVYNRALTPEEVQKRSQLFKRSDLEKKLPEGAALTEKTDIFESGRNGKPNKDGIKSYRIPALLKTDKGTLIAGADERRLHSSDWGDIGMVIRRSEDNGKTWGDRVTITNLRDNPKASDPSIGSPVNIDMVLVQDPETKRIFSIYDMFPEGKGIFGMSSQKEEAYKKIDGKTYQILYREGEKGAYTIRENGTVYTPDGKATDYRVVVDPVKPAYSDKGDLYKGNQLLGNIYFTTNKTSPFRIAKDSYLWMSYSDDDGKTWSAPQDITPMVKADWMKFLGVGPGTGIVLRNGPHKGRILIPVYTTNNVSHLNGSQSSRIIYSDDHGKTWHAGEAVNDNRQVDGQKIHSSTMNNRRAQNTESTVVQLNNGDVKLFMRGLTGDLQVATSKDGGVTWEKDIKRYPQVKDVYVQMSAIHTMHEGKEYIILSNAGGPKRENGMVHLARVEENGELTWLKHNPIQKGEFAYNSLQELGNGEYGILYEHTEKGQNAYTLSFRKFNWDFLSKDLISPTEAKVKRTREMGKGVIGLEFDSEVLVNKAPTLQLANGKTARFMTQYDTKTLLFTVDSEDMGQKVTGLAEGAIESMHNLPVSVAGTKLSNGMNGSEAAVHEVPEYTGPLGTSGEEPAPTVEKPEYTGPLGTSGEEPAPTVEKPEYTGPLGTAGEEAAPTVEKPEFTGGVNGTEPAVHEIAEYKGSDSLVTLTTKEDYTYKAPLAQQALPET

Sequence of recombinant NanA of DSM20566 (P62575 116-1035 limits assumed): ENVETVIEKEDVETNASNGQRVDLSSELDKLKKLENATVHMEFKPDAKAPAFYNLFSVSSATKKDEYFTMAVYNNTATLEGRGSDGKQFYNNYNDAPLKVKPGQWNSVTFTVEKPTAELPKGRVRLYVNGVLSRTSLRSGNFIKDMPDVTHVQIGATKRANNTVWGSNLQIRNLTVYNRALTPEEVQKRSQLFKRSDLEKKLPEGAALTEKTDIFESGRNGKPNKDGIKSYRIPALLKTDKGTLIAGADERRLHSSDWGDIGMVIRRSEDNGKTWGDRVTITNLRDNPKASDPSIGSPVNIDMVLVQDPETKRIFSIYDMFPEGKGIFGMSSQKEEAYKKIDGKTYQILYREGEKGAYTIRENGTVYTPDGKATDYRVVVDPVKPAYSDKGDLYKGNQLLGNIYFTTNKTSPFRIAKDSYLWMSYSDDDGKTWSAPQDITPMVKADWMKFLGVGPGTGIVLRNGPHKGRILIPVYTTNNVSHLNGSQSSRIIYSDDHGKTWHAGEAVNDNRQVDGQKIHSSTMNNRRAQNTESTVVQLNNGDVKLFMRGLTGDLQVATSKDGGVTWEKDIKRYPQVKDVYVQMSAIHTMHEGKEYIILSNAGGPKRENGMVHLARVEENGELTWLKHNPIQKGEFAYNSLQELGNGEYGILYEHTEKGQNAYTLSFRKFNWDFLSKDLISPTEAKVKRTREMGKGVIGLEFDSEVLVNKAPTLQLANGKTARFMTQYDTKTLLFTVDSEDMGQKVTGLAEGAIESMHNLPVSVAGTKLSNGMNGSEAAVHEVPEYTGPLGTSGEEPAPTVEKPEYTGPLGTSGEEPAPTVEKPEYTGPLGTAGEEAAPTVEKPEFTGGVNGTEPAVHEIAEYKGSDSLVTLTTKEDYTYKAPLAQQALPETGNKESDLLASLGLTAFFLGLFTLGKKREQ

| SMILES | Bactericidal concentration [5] [µM] | 90% minimal biofilm inhibitory concentration [6] [µM] | Bactericidal concentration [9] [µM] | Inhibitory concentration (HA assay) [10] [µM] | Inhibitory concentration (HA assay) [12] [µM] | Bactericidal concentration [13] [µM] | Bactericidal concentration [16] [µM] | 90% minimal biofilm inhibitory concentration [19] [µM] | 90% minimal biofilm inhibitory concentration [20] [µM] | Bactericidal concentration [22] [µM] | 90% minimal biofilm inhibitory concentration [24] [µM] | 90% minimal biofilm inhibitory concentration [27] [µM] | Bactericidal concentration [28] [µM] | 90% minimal biofilm inhibitory concentration [29] [µM] | 90% minimal biofilm inhibitory concentration [31] [µM] | 90% minimal biofilm inhibitory concentration [35] [µM] | 90% minimal biofilm inhibitory concentration [36] [µM] | mechanism of inhibition [37] | further results |
| --- | --- | --- | --- | --- | --- | --- | --- | --- | --- | --- | --- | --- | --- | --- | --- | --- | --- | --- | --- |
| COc1cc2oc(-c3ccc(O)cc3O)c(CC=C(C)C)c(=O)c2c(O)c1/C=C/C(C)C [artocarpin] | 3.32 ± 1.94 | 1.15 ± 0.34 | 4.69 ± 1.98 | 7.7 ± 4.0 | 2.6 ± 1.1 | 3.13 ± 0.00 | 2.50 ± 0.77 | 2.02 ± 0.62 | 2.97 ± 0.13 | 2.74 ± 0.68 | 1.40 ± 0.07 | 2.88 ± 0.07 | 3.44 ± 1.53 | 2.35 ± 0.68 | 2.22 ± 0.76 | 2.37 ± 0.67 | 2.73 ± 0.27 | mixed-type inhibition | MIC [1]: 0.99 ± 0.48 µM (≈ 0.432 µg/mL); factor of reduction of viability of pneumococci ([2]; within 18 h): > 1000; concentration at which erythrocytes were lysed [3]: b The erythrocytes were lysed in the presence of artocarpin at concentrations higher than 10 µM.; hemolysis at 3 h, 31.6 µM [4]: 20%; IC50 [7]: 7.5 µM; MIC [8]: 1.12 ± 0.37 µM (≈ 0.489 µg/mL); MIC [11]: 5.75 ± 0.13 µM (≈ 2.51 µg/mL); cytotoxic effect (in words) [14]: no cytotoxic effect; MIC [15]: 3.39 ± 2.1 µM (≈ 1.48 µg/mL); MIC [17]: 5.58 ± 0.97 µM (≈ 2.44 µg/mL); effect on A549 cell viability under adherence assay conditions (in words) [18]: did not affect cell viability; activity in HA assay (in words) ([21]; reference strain D39): no activity; MIC [23]: 1.45 ± 0.01 µM (≈ 0.633 µg/mL); IC50 [25]: 4.1 µM; MIC [26]: 1.45 ± 0.04 µM (≈ 0.633 µg/mL); mean MBIC90 values [30]: 1.15 to 2.97 µM; MIC90 [32]: 0.99 to 5.75 µM (≈ 0.432 to 2.51 µg/mL); MIC [33]: 1.29 ± 0.31 µM (≈ 0.563 µg/mL); MIC [34]: 3.45 ± 2.05 µM (≈ 1.51 µg/mL) |
| CCC(CC)O[C@@H]1C=C(C(=O)O)C[C@H](N)[C@H]1NC(C)=O [oseltamivir, Oseltamivir carboxylate] | > 50 | > 50 | > 50 | 2.1 ± 1.3 | 0.3 ± 0.0 | > 50 | > 50 | > 50 | > 50 | > 50 | > 50 | > 50 | > 50 | > 50 | > 50 | > 50 | > 50 | competitively inhibited | Ki [38]: 0.32 nM; concentration up to which no inhibitory or bactericidal activity was exhibited ([2]; maximum tested concentration): > 50 µM; effect on adhesion of pneumococci to A549 cells (in words) ([18]; DSM20566 and PN8828): did not reduce pneumococcal adherence; inhibitory potency to pneumococcal NA (in words) [39]: medium; Inhibitory concentration (HA assay) ([21]; minimal NA inhibitory concentration, strain D39): 10.0 ± 0.0 µM; factor by which inhibitory activity on bacterial NAs is lower than on viral NAs ([37]; compared to viral NAs Ki of 0.32 nM): 1000; Ki ([37]; rNanA of DSM20566, MUNANA substrate): 230 nM |
